# Experimental data pooled from the literature.
# Cell line: Vero
# Effect on: cell growth or viability
Compound,test,conditions,CC50
Fc1ccccc1NCc1ccc(Oc2ccccn2)cc1,MTT,72 h,> 300 µM
O=C(Nc1cccc(C(F)(F)F)c1)c1cc(Cl)ccc1O,MTT,72 h,< 5 µg/mL
Cc1cccc(NCc2ccc(Oc3ccccn3)cc2)c1,MTT,72 h,> 300 µM
C[C@@H]1[C@H](O)[C@@H](C)/C=C/C=C/C=C/C=C/C=C/C=C/C=C/[C@H](O[C@@H]2O[C@H](C)[C@@H](O)[C@H](N)[C@@H]2O)C[C@@H]2O[C@](O)(C[C@@H](O)C[C@@H](O)[C@H](O)CC[C@@H](O)C[C@@H](O)CC(=O)O[C@H]1C)C[C@H](O)[C@H]2C(=O)O,,,7.7 µM
Cc1ccccc1NCc1ccc(Oc2ccccn2)cc1,MTT,72 h,> 300 µM
N#Cc1c(-c2ccc(Cl)cc2)nc2n(c1=O)NC(c1ccccc1O)N2C(Cc1c[nH]c2ccccc12)C(=O)O (stereo not drawn),MTT,72 h,250 µg/mL
O=C(Nc1ccc(Br)c(C(F)(F)F)c1)c1cc(Cl)ccc1O,MTT,72 h,5 µg/mL
COC(=O)N[C@H](C(=O)N1C[C@H](N=[N+]=[N-])C[C@H]1c1ncc(-c2ccc(-c3ccc(-c4cnc([C@@H]5C[C@@H](N=[N+]=[N-])CN5C(=O)[C@@H](NC(=O)OC)C(C)C)[nH]4)cc3)cc2)[nH]1)C(C)C,,,> 100 µM
O=C(Nc1ccc(Cl)c(C(F)(F)F)c1)c1cc(Cl)ccc1O,MTT,72 h,5 µg/mL
CC(C)(CO)C(=O)SCCOP(=O)(NCc1ccccc1)OC[C@H]1O[C@@H](n2cnc3c(=O)[nH]c(N)nc32)[C@](C)(O)[C@@H]1O (mixture of isomers),,,> 100 µM
COC(=O)N[C@H](C(=O)N1CCC[C@H]1c1nc(-c2ccc(-c3ccc(-c4c[nH]c([C@@H]5CCCN5C(=O)[C@@H](NC(=O)OC)C(C)C)n4)cc3)cc2)c[nH]1)C(C)C,,,26 µM
CC1(c2ccccc2O)Nn2c(nc(-c3ccc(Cl)cc3)c(C#N)c2=O)N1C(Cc1c[nH]c2ccccc12)C(=O)O (stereo not drawn),MTT,72 h,500 µg/mL
O=C(Nc1ccc(F)c(F)c1)c1cc(Cl)ccc1O,MTT,72 h,< 5 µg/mL
NC(=O)c1ncn([C@@H]2O[C@H](CO)[C@@H](O)[C@H]2O)n1,MTT,72 h,> 200 µM
Clc1ccc(NCc2ccc(Oc3ccccn3)cc2)cc1,MTT,72 h,> 300 µM
O=C(Nc1ccc(Cl)cc1)c1cc(Cl)ccc1O,MTT,72 h,20 µg/mL
O=C1C(O)=C([C@H]2CC[C@H](c3ccc(Cl)cc3)CC2)C(=O)c2ccccc21,,,9.5 µM
COc1ccc(NCc2ccc(Oc3ccccn3)cc2)cc1,MTT,72 h,> 300 µM
O=C(Nc1ccc(Cl)c(C(F)(F)F)c1)c1ccccc1O,MTT,72 h,< 10 µg/mL
Brc1cccc(NCc2ccc(Oc3ccccn3)cc2)c1,MTT,72 h,> 300 µM
CC(=O)C1=C(C)N2NC(C)(c3ccccc3O)N(C(Cc3c[nH]c4ccccc34)C(=O)O)C2=NC1c1ccc(Cl)cc1 (stereo not drawn),MTT,72 h,500 µg/mL
